Reference: ChEMBL document CHEMBL1149315, “Insertion of an aspartic acid moiety into cyclic pseudopeptides: synthesis and biological characterization of potent antagonists for the human Tachykinin NK-2 receptor” (J Med Chem, 2004)

Columns and labels:
[1] = target: T1, Substance-K receptor (Rattus norvegicus) (UniProt P16610); experiment: Antagonist activity at NK2 receptor in rat urinary bladder assessed as effect on beta-Ala8]NKA(4-10)-induced mechanical activity; type: functional; conditions: filed as antagonist
T1 sequence (whole entry): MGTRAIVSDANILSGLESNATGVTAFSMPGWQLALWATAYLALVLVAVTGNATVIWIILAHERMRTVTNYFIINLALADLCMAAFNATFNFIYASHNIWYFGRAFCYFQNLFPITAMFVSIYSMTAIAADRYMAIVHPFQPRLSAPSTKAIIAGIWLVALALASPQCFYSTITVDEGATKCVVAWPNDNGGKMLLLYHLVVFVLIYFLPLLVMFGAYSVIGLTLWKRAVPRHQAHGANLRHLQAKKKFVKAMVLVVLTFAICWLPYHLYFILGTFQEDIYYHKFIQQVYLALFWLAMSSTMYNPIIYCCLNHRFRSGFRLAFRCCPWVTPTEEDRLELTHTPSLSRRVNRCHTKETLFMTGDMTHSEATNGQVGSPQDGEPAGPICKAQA
Summary of the method: (§1)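 Isolated smooth muscle strips were held in oxygenated (96% O2/4% CO2) Krebs–Henseleit at NaCl 119, NaHCO3 25, KH2PO4 1.2, MgSO4 1.5, CaCl2 2.5, KCl 4.7 and glucose 11 mM. Cumulative agonist concentration–response curves were run after 15 min antagonist incubation. pKB = log(dose ratio − 1) − log[antagonist], as the mean of individual values.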

Substance-K receptor = target: T2, Substance-K receptor (Homo sapiens, UniProt P21452); experiment: Displacement of [125I]neurokinin A from human NK2 receptor expressed in CHOK1 cells; type: cell-based, CHO-K1
T2 sequence (P21452 whole entry): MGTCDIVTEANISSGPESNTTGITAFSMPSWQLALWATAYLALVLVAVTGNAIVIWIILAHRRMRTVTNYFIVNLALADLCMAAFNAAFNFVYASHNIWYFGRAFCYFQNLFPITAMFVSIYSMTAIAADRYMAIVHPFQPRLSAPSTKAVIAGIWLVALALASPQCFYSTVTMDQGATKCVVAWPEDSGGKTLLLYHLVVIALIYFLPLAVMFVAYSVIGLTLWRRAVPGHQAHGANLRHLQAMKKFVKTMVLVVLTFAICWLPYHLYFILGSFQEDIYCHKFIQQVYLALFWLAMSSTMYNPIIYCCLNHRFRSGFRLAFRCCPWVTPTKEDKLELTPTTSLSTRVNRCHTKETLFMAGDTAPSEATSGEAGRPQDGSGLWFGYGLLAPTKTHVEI
Summary of the method: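 Competition binding was run on membranes of cells stably transfected with the human receptor: U-373MG for NK-1, CHO-K1 for NK-2 and NK-3. NK-1 used [3H][Sar9]SP sulfone at 1.2 nM. Affinity is given as pKi (−log Ki).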

[2] = target: T3, Substance-K receptor (Oryctolagus cuniculus) (UniProt P79218); experiment: Antagonist activity at NK2 receptor in rabbit pulmonary artery assessed as effect on neurokinin A-induced mechanical activity; type: functional; conditions: filed as antagonist; summary of the method: as §1
T3 sequence (whole entry): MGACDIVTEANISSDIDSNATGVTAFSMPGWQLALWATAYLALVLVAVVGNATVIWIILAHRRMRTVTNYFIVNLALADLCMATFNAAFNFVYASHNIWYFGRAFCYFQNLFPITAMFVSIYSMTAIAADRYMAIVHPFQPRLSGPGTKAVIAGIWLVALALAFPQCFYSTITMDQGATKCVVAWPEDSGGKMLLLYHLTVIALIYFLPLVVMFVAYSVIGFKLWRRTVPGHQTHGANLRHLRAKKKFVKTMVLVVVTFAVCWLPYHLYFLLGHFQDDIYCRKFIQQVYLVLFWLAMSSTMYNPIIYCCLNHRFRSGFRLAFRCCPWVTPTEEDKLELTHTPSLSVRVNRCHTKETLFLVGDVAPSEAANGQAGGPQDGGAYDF

pKb [1]	Ki (Substance-K receptor)	pKb [2]	Compound
7.8	0.1 nM (antagonist)		O=C1C[C@@H](NC2CCSCC2)C(=O)NC[C@@H](Cc2ccccc2)NC(=O)[C@H](Cc2ccccc2)NC(=O)[C@H](Cc2c[nH]c3ccccc23)N1
8.8	0.398 nM (antagonist)		O=C1C[C@@H](NC[C@H](O)[C@@H](O)[C@H](O)[C@H](O)CO)C(=O)NC[C@@H](Cc2ccccc2)NC(=O)[C@H](Cc2ccccc2)NC(=O)[C@H](Cc2c[nH]c3ccccc23)N1
8.1	2 nM (antagonist)		CC(=O)N[C@@H](CN[C@@H]1CC(=O)N[C@@H](Cc2c[nH]c3ccccc23)C(=O)N[C@@H](Cc2ccccc2)C(=O)N[C@H](Cc2ccccc2)CNC1=O)[C@@H](O)[C@H](O)[C@H](O)CO
8.5	1.58 nM (antagonist)		CN1CCN(CC(=O)N[C@@H]2CC(=O)N[C@@H](Cc3c[nH]c4ccccc34)C(=O)N[C@@H](Cc3ccccc3)C(=O)N[C@H](Cc3ccccc3)CNC2=O)CC1
9.3	3.16 nM (antagonist)		CS(=O)(=O)N1CCN([C@@H]2CC(=O)N[C@@H](Cc3c[nH]c4ccccc34)C(=O)N[C@@H](Cc3ccccc3)C(=O)N[C@H](Cc3ccccc3)CNC2=O)CC1
8.9	0.2 nM (antagonist)		O=C1C[C@@H](N2CCC(N3CCOCC3)CC2)C(=O)NC[C@@H](Cc2ccccc2)NC(=O)[C@H](Cc2ccccc2)NC(=O)[C@H](Cc2c[nH]c3ccccc23)N1
9	0.251 nM (antagonist)		O=C1C[C@@H](NC(=O)CN2CCC(N3CC[S+]([O-])CC3)CC2)C(=O)NC[C@@H](Cc2ccccc2)NC(=O)[C@H](Cc2ccccc2)NC(=O)[C@H](Cc2c[nH]c3ccccc23)N1
8.7	3.98 nM (antagonist)		O=C1CC(NC(=O)[C@@H](O)[C@H](O)[C@@H](O[C@@H]2O[C@H](CO)[C@H](O)[C@H](O)[C@H]2O)[C@@H](O)CO)C(=O)NC[C@@H](Cc2ccccc2)NC(=O)[C@H](Cc2ccccc2)NC(=O)[C@H](Cc2c[nH]c3ccccc23)N1 (stereo partly specified)
7.8	6.31 nM (antagonist)		O=C1C[C@H](NC2CCOCC2)C(=O)N[C@@H](Cc2c[nH]c3ccccc23)C(=O)N[C@@H](Cc2ccccc2)C(=O)N[C@H](Cc2ccccc2)CN1
7.4	7.94 nM (antagonist)		O=C1C[C@@H](NC2CCOCC2)C(=O)N[C@@H](Cc2c[nH]c3ccccc23)C(=O)N[C@@H](Cc2ccccc2)C(=O)N[C@H](Cc2ccccc2)CN1
7.7	25.1 nM (antagonist)		CC(=O)N[C@@H]1[C@@H](O)[C@H](O)[C@@H](CO)O[C@H]1NC(=O)C[C@H](NC(C)=O)C(=O)N[C@@H]1CC(=O)N[C@@H](Cc2c[nH]c3ccccc23)C(=O)N[C@@H](Cc2ccccc2)C(=O)N[C@H](Cc2ccccc2)CNC1=O
9.3	0.158 nM (antagonist)		O=C1C[C@@H](NC2CCS(=O)(=O)CC2)C(=O)NC[C@@H](Cc2ccccc2)NC(=O)[C@H](Cc2ccccc2)NC(=O)[C@H](Cc2c[nH]c3ccccc23)N1
		7.5	N[C@H]1CC(=O)N[C@@H](Cc2c[nH]c3ccccc23)C(=O)N[C@@H](Cc2ccccc2)C(=O)N[C@H](Cc2ccccc2)CNC1=O
9.2	0.398 nM (antagonist)		CN1CCN([C@@H]2CC(=O)N[C@@H](Cc3c[nH]c4ccccc34)C(=O)N[C@@H](Cc3ccccc3)C(=O)N[C@H](Cc3ccccc3)CNC2=O)CC1
9.5	0.0631 nM (antagonist)		CS(=O)(=O)N1CCC(N[C@@H]2CC(=O)N[C@@H](Cc3c[nH]c4ccccc34)C(=O)N[C@@H](Cc3ccccc3)C(=O)N[C@H](Cc3ccccc3)CNC2=O)CC1
9.6	0.126 nM (antagonist)		CC(=O)N1CCN([C@@H]2CC(=O)N[C@@H](Cc3c[nH]c4ccccc34)C(=O)N[C@@H](Cc3ccccc3)C(=O)N[C@H](Cc3ccccc3)CNC2=O)CC1

pKb [1]	Ki (Substance-K receptor)	pKb [2]	Compound
8.5	0.631 nM (antagonist)		O=C1C[C@@H](NC[C@H](O)[C@@H](O)[C@@H](O[C@H]2O[C@H](CO)[C@@H](O)[C@H](O)[C@H]2O)[C@H](O)CO)C(=O)NC[C@@H](Cc2ccccc2)NC(=O)[C@H](Cc2ccccc2)NC(=O)[C@H](Cc2c[nH]c3ccccc23)N1
8.8	0.158 nM (antagonist)		CN(C1CCOCC1)[C@@H]1CC(=O)N[C@@H](Cc2c[nH]c3ccccc23)C(=O)N[C@@H](Cc2ccccc2)C(=O)N[C@H](Cc2ccccc2)CNC1=O
8.2	1.26 nM (antagonist)		O=C1C[C@@H](NC[C@H](O)[C@@H](O)[C@H](O[C@@H]2O[C@H](CO)[C@H](O)[C@H](O)[C@H]2O)[C@H](O)CO)C(=O)NC[C@@H](Cc2ccccc2)NC(=O)[C@H](Cc2ccccc2)NC(=O)[C@H](Cc2c[nH]c3ccccc23)N1
9	0.2 nM (antagonist)		CN1CCC(N[C@@H]2CC(=O)N[C@@H](Cc3c[nH]c4ccccc34)C(=O)N[C@@H](Cc3ccccc3)C(=O)N[C@H](Cc3ccccc3)CNC2=O)CC1
8.5	5.01 nM (antagonist)		NC1CCN([C@@H]2CC(=O)N[C@@H](Cc3c[nH]c4ccccc34)C(=O)N[C@@H](Cc3ccccc3)C(=O)N[C@H](Cc3ccccc3)CNC2=O)CC1
9.1	0.126 nM (antagonist)		O=C1C[C@@H](NC(=O)CN2CCC(O)CC2)C(=O)NC[C@@H](Cc2ccccc2)NC(=O)[C@H](Cc2ccccc2)NC(=O)[C@H](Cc2c[nH]c3ccccc23)N1
8.5			O=C1C[C@@H](NC(=O)CN2CCOCC2)C(=O)NC[C@@H](Cc2ccccc2)NC(=O)[C@H](Cc2ccccc2)NC(=O)[C@H](Cc2c[nH]c3ccccc23)N1
8.9	0.2 nM (antagonist)		O=C1C[C@@H](N2CCC(N3CCCCC3)CC2)C(=O)NC[C@@H](Cc2ccccc2)NC(=O)[C@H](Cc2ccccc2)NC(=O)[C@H](Cc2c[nH]c3ccccc23)N1
9.1	0.0251 nM (antagonist)		O=C1C[C@@H](NC2CC[S+]([O-])CC2)C(=O)NC[C@@H](Cc2ccccc2)NC(=O)[C@H](Cc2ccccc2)NC(=O)[C@H](Cc2c[nH]c3ccccc23)N1 (stereo partly specified)
8.9	0.316 nM (antagonist)		O=C1C[C@@H](NC(=O)CN2CCC[C@H]2CO)C(=O)NC[C@@H](Cc2ccccc2)NC(=O)[C@H](Cc2ccccc2)NC(=O)[C@H](Cc2c[nH]c3ccccc23)N1
9.2	0.501 nM (antagonist)		NC(=O)C1CCN(CC(=O)N[C@@H]2CC(=O)N[C@@H](Cc3c[nH]c4ccccc34)C(=O)N[C@@H](Cc3ccccc3)C(=O)N[C@H](Cc3ccccc3)CNC2=O)CC1
9.5	0.0501 nM (antagonist)		NS(=O)(=O)N1CCC(N[C@@H]2CC(=O)N[C@@H](Cc3c[nH]c4ccccc34)C(=O)N[C@@H](Cc3ccccc3)C(=O)N[C@H](Cc3ccccc3)CNC2=O)CC1
7.6	1.58 nM (antagonist)		CC(=O)N[C@H]1[C@H](NC(=O)CCC(=O)N[C@@H]2CC(=O)N[C@@H](Cc3c[nH]c4ccccc34)C(=O)N[C@@H](Cc3ccccc3)C(=O)N[C@H](Cc3ccccc3)CNC2=O)O[C@H](CO)C(O)[C@@H]1O (single isomer, unassigned)
8.3			O=C1CCC(=O)N[C@@H](Cc2c[nH]c3ccccc23)C(=O)N[C@@H](Cc2ccccc2)C(=O)N[C@H](Cc2ccccc2)CN1
8.7	0.316 nM (antagonist)		O=C1C[C@@H](NC(=O)CN2CC[S+]([O-])CC2)C(=O)NC[C@@H](Cc2ccccc2)NC(=O)[C@H](Cc2ccccc2)NC(=O)[C@H](Cc2c[nH]c3ccccc23)N1
8.5	0.501 nM (antagonist)		O=C1C[C@@H](NC[C@H](O)[C@H](O)[C@@H](O[C@H]2O[C@H](CO)[C@@H](O[C@@H]3O[C@@H](CO)[C@H](O)[C@@H](O)[C@@H]3O)[C@H](O)[C@H]2O)[C@H](O)CO)C(=O)NC[C@@H](Cc2ccccc2)NC(=O)[C@H](Cc2ccccc2)NC(=O)[C@H](Cc2c[nH]c3ccccc23)N1
